Test results taken from ChEMBL document CHEMBL1129379, “Heterocyclic ureas: inhibitors of acyl-CoA:cholesterol O-acyltransferase as hypocholesterolemic agents” (J Med Chem, 1996).
pIC50: −log10 of the molar value.

Columns and labels:
[1] = molecular target: T1, Sterol O-acyltransferase 1 (Rattus norvegicus) (UniProt O70536); assay: Percent change in plasma total cholesterol in an acute cholesterol-fed rat model of hypercholesterolemia, dose at 30 mg/kg; format: functional, organism-based; design: dose 30 mg/kg
T1 sequence (whole entry): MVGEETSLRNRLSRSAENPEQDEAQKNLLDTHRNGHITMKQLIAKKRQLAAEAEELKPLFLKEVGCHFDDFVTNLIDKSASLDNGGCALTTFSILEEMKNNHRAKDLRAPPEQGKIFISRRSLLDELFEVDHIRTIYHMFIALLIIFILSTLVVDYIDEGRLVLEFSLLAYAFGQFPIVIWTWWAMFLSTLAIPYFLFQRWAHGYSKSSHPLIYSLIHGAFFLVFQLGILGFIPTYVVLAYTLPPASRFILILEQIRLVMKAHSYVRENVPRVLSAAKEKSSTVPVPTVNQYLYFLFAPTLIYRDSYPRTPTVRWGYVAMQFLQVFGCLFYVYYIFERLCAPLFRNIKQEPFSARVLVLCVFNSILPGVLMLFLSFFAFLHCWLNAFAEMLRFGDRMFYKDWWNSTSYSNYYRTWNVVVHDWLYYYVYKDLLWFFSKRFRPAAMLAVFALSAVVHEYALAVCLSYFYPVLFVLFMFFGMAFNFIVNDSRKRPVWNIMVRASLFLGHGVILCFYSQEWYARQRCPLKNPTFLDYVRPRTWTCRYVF

O-acyltransferase = O-acyltransferase (Oryctolagus cuniculus, UniProt G1SFD9); assay: (§1) Acyl coenzyme A:cholesterol acyltransferase 1 inhibition in vitro measured in rabbit intestinal microsomes; design: species or system Intestine
[2] = molecular target: T1, Sterol O-acyltransferase 1 (Rattus norvegicus); assay: Percent change in plasma total cholesterol in an acute cholesterol-fed rat model of hypercholesterolemia, dose at 3 mg/kg; format: functional, organism-based; design: dose 3 mg/kg
Rattus norvegicus [3] = assay: Percent change in non-HDL-C Dose at 30 mg/kg; format: functional
Procedure, shortened: (§2)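 Chronic rat model of pre-established hypercholesterolemia: 1 week on high-cholesterol diet, then compound dosed orally once daily for 1 week. Plasma total cholesterol, HDL-C and non-HDL-C expressed as percent change versus control; p < 0.05 flagged.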

Rattus norvegicus [4] = assay: Percent change in HDL-CDose at 30 mg/kg; format: functional; procedure, shortened: as §2
[5] = molecular target: T1, Sterol O-acyltransferase 1 (Rattus norvegicus); assay: (§3) Percent change in plasma TC in the chronic C-fed rat model of pre-established hypercholesterolemia. Dose at 30 mg/kg; format: functional, organism-based; design: dose 30 mg/kg; procedure, shortened: as §2
[6] = molecular target: T2, Acyl-CoA:cholesterol acyltransferase (Oryctolagus cuniculus) (UniProt Q95214); assay: as §1; details: Intestine, concentration not given here
T2 sequence (whole entry): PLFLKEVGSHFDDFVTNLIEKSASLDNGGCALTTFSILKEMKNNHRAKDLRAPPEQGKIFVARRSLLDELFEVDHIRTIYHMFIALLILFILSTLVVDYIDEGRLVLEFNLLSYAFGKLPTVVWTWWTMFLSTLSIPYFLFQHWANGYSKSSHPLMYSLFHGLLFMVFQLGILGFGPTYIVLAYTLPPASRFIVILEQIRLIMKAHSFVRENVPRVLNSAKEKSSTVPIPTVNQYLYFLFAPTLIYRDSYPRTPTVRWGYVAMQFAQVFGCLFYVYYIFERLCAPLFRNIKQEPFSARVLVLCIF
Procedure, shortened: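 ACAT activity in intestinal microsomes from cholesterol-fed rabbits, measured by incubation with 14C-labeled oleoyl-CoA; IC50 is the micromolar concentration giving 50% inhibition of enzyme activity.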

Canis familiaris [7] = assay: mean blood drug concentration in dog, compound Dose at 3 mg/kg; format: ADME, organism-based, Canis lupus familiaris; design: dose 3 mg/kg; details: in vivo
Procedure, shortened: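 Cholesterol-fed Beagle dogs dosed at 3 mg/kg. Plasma drug measured by HPLC on a C8 column, acetonitrile/water 4:1 eluent, detection at 190 nm, with a related analog as internal standard. Quantitation limit 40 ng/mL; mean of 6 animals.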

Rattus norvegicus [8] = assay: Percent change in non-HDL-C,Dose at 3 mg/kg; format: functional; procedure, shortened: as §2
Rattus norvegicus [9] = assay: Percent change in non-HDL-C,Dose at 10 mg/kg; format: functional; procedure, shortened: as §2
Rattus norvegicus [10] = assay: Percent change in non-HDL-C,Dose at 30 mg/kg; format: functional; procedure, shortened: as §2
Canis familiaris [11] = assay: Percent change in plasma cholesterol in dog at 3 mg/kg; format: functional, Canis lupus familiaris
Procedure, shortened: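 Cholesterol-fed female Beagle dogs given bulk drug in capsules before meals, daily for 1 week, at 3 mg/kg po. Plasma total cholesterol compared before and after treatment as percent change; paired two-tailed t-test, n = 6.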

Rattus norvegicus [12] = assay: Percent change in HDL-C,Dose at 30 mg/kg; format: functional; procedure, shortened: as §2
Rattus norvegicus [13] = assay: Percent change in plasma TC in the chronic C-fed rat model of pre-established hypercholesterolemia. Dose at 10 mg/kg; format: functional; procedure, shortened: as §2
Rattus norvegicus [14] = assay: Percent change in HDL-C,Dose at 3 mg/kg; format: functional; procedure, shortened: as §2
Rattus norvegicus [15] = assay: Percent change in plasma TC in the chronic C-fed rat model of pre-established hypercholesterolemia, dose at 3 mg/kg; format: functional; procedure, shortened: as §2
Rattus norvegicus [16] = assay: Percent change in HDL-C,Dose at 10 mg/kg; format: functional; procedure, shortened: as §2
Rattus norvegicus [17] = assay: Percent change in HDL-C,dose at 30 mg/kg; format: functional; procedure, shortened: as §2
Rattus norvegicus [18] = assay: Percent change in non-HDL-C,dose at 30 mg/kg; format: functional; procedure, shortened: as §2
Rattus norvegicus [19] = assay: Percent change in plasma TC in the chronic C-fed rat model of pre-established hypercholesterolemia. Dose at 3 mg/kg; format: functional; procedure, shortened: as §2
Rattus norvegicus [20] = assay: as §3; format: functional; procedure, shortened: as §2

SMILES | Delta TC [1] [%] | pIC50 (O-acyltransferase) | Delta TC [2] [%] | further results
CC(C)c1cccc(C(C)C)c1NC(=O)Nc1nnn(CCCCCCCCCCCO)n1 | -28 | 7.49 | – | –
COC(=O)CCCCCCCCCCN1NN=C(NC(=O)Nc2c(C(C)C)cccc2C(C)C)N1 | -23 | 5.33 | – | –
CCCCCCCCCCCCc1coc(NC(=O)Nc2c(C(C)C)cccc2C(C)C)n1 | -55 | 7.20 | – | –
CC(C)c1cccc(C(C)C)c1NC(=O)Nc1nnn[nH]1 | – | < 5.00 | – | –
CCCCCCCCCN1NN=C(NC(=O)Nc2c(C(C)C)cccc2C(C)C)N1 | -65 | 7.51 | 1 | –
CCCCCCCCCCCCCc1cc(NC(=O)Nc2c(C(C)C)cccc2C(C)C)on1 | -62 | 7.89 | -51 | Non-HDL-C (Rattus norvegicus [3]): -65%; Delta HDL-C (Rattus norvegicus [4]): 111%; Delta TC [5]: -53%
CCCCCCCCCCCCn1nnnc1NC(=O)Nc1c(OC)cc(OC)cc1OC | – | – | – | inhibition [6]: 28%
CCCCCCCCCCCCn1cnc(NC(=O)Nc2c(C(C)C)cccc2C(C)C)n1 | -30 | 6.92 | – | –
CCCCCCCCCCCCc1n[nH]c(NC(=O)Nc2c(C(C)C)cccc2C(C)C)n1 | 12 | 5.38 | – | –
CCCCCCCCCCCCCN1NN=C(NC(=O)Nc2c(C(C)C)cccc2C(C)C)N1 | -67 | 8.05 | -67 | Plasma level (Canis familiaris [7]): 76.7 ng/mL; Non-HDL-C (Rattus norvegicus [8]): -47%; Non-HDL-C (Rattus norvegicus [9]): -73%; Non-HDL-C (Rattus norvegicus [10]): -76%; Delta plasma cholesterol (Canis familiaris [11]): -47%; Delta HDL-C (Rattus norvegicus [12]): 113%; Delta TC (Rattus norvegicus [13]): -64%; Delta HDL-C (Rattus norvegicus [14]): 21%; Delta TC [5]: -66%; Delta TC (Rattus norvegicus [15]): -52%; Delta HDL-C (Rattus norvegicus [16]): 113%
CCCCCCCCCCCc1nnc(NC(=O)Nc2c(C(C)C)cccc2C(C)C)s1 | -61 | 7.41 | – | –
CCCCCCCCCCCCN1NN=C(NC(=O)Nc2c(C(C)C)cccc2C(C)C)N1 | -67 | 7.85 | -61 | Plasma level (Canis familiaris [7]): 29.3 ng/mL; Non-HDL-C (Rattus norvegicus [8]): -47%; Delta HDL-C (Rattus norvegicus [17]): 93%; Non-HDL-C (Rattus norvegicus [9]): -72%; Non-HDL-C (Rattus norvegicus [18]): -78%; Delta TC (Rattus norvegicus [19]): -43%; Delta TC (Rattus norvegicus [20]): -69%; Delta plasma cholesterol (Canis familiaris [11]): -39%; Delta TC (Rattus norvegicus [13]): -64%; Delta HDL-C (Rattus norvegicus [14]): 20%; Delta HDL-C (Rattus norvegicus [16]): 87%
CCCCCCCCCCCCn1cnnc1NC(=O)Nc1c(C(C)C)cccc1C(C)C | -28 | – | – | –
CCCCCCCCCCCCn1ncnc1NC(=O)Nc1c(C(C)C)cccc1C(C)C | -36 | 6.60 | – | –
CCCCCCCCCCCN1NN=C(NC(=O)Nc2c(C(C)C)cccc2C(C)C)N1 | -70 | 8.05 | -63 | –
CCCCCCCCCCCCCc1nnc(NC(=O)Nc2c(C(C)C)cccc2C(C)C)s1 | -46 | 7.44 | – | –
CCCCCCCCCCCCCSc1nnc(NC(=O)Nc2c(C(C)C)cccc2C(C)C)n1C(C)=O | -21 | 6.17 | – | –
CCCCCCN1NN=C(NC(=O)Nc2c(C(C)C)cccc2C(C)C)N1 | -59 | 7.14 | -21 | –
CCCCCCCCCCCCc1cc(NC(=O)Nc2c(C(C)C)cccc2C(C)C)on1 | -61 | 7.72 | -58 | Non-HDL-C (Rattus norvegicus [3]): -68%; Delta HDL-C (Rattus norvegicus [12]): 100%; Delta TC [5]: -56%
CCCCCCCCN1NN=C(NC(=O)Nc2c(C(C)C)cccc2C(C)C)N1 | -67 | 7.23 | -24 | –
CCCCN1NN=C(NC(=O)Nc2c(C(C)C)cccc2C(C)C)N1 | -26 | 7.04 | – | –
CCCCCCCCCc1nnc(NC(=O)Nc2c(C(C)C)cccc2C(C)C)s1 | -39 | 6.82 | – | –
